Most compounds without a hit are left out; they make up all but 3% or so of the library.
PLC-beta3 inh: blocks human PLC-beta3 enzyme activity. Q01970. Purified PLC-beta3, fluorogenic substrate, fluorescence. inhibition, % at 12.2 µM. 370,000 tested, 0.18% active. AID 720704; in the data active = inhibition above about 11%;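 note: 0% = median of compound wells on plate and 100% = full blocker control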
Tn6 DDE FP: disrupts Tn6 cyclic peptide binding to fibrin D-Dimer-E complex. inhibition, % at 8.3 µM. AID 720509. Fibrin DD(E) TRITC-Tn6 fluorescence polarization displacement. P02675. 370,000 tested, 0.21% active;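 active = inhibition above a per-campaign cutoff: mean of compounds within control limits plus 3 SD, cut at about 15% in these data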;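 note: 0% = median of all compound wells on the plate and 100% = blocking peptide control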
KLK7 zymogen act: proKLK7 (human) activation, primary screen. P49862. purified proKLK7, EDANS-DABCYL substrate fluorescence; 100% is mature enzyme control, 0% vehicle. activation, % at 7 µM. 370,000 tested, 0.9% active. AID 652039;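 active = activation above the mean of all tested compounds plus 3 SD, computed per campaign excluding outliers beyond control limits, cut at about 13% in these data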
Tn7 DDE FP: DD(E)-Tn7 binding inhibition, primary FP screen | FP displacement of FITC-Tn7 peptide from fibrin DD(E); 0% = median of compound wells per plate | inhibition, % at 8.3 µM | 370,000 tested, 0.13% active | AID 720508;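 active = inhibition above the mean of compounds falling within the control limits plus 3 SD of them, cut at about 14% in these data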;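 note: 0% = plate median of compound wells and 100% = 10 µM Aha-Tn7 peptide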
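Assay system: Human clot-derived fibrin DD(E) complex | Buffer or medium: Tris/NaCl/CaCl2 buffer, pH 7.8 | Repeats: One replicate per compound | Benchmarks: Aha-Tn7 high control | Measure: % inhibition scaled between sample-field median and high-control FP | Schedule: 10 min plus 3 h, room temperature | Signal: Fluorescence polarization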
CendR NRP1 mod: modulators of CendR peptide binding to human neuropilin-1; O14786; FAM-RPARPAR peptide binding to NRP-1, fluorescence polarization; inhibition, % at 25 µM; 360,000 tested, 0.85% active;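 active = inhibition or corrected inhibition above about 18%, plus a signal ratio from 0.5 to 1.5, limit read from the data, passing the limit was not always enough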
PLC-gamma1 inh: PLC-gamma1 (human) inhibition, primary screen; P19174; purified PLC-gamma1, fluorogenic substrate, fluorescence; inhibition, % at 12.2 µM; 370,000 tested, 0.84% active; AID 720700; in the data active = inhibition above about 9.5%
KLK7 act conf: confirmation of human kallikrein-7 zymogen activators | purified proKLK7, EDANS-DABCYL substrate fluorescence; scaled: vehicle 0, mature enzyme 100 | activation, % at 7 µM | shares compounds with KLK7 zymogen act | 3,200 tested, 68% active | AID 686949;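 active = activation, as change over the incubation, above the mean of all tested compounds plus 3 SD, cut at about 13% in these data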
EDANS-DABCYL int: counter-screen for kallikrein-7 activators: EDANS-DABCYL optical interference | shares compounds with KLK7 zymogen act | EDANS-DABCYL substrate fluorescence interference, no enzyme, 4 h; solvent 0%, active enzyme control 100% | activation, % at 7 µM | 3,200 tested, 80% active;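 active = activation above the all-compound mean plus 3 SD, ignoring values outside control-based bounds, cut at about 4.8% in these data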;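 note: value is the 4 h activation minus the activation read at time zero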
The depositor's hits bear a star; i = inactive; · = no result shown.

SMILES	PLC-beta3 inh	Tn6 DDE FP	KLK7 zymogen act	Tn7 DDE FP	CendR NRP1 mod	PLC-gamma1 inh	KLK7 act conf	EDANS-DABCYL int
CCOC(=O)CNC(=O)CSc1nnc(-c2ccc(C(C)(C)C)cc2)n1-c1ccc(Cl)cc1	3	8	0	-9	·	4	·	·
CSc1ccc(/C=C/C(=O)c2ccc(O)cc2)cc1	-203	-4	28*	3	-76	-195	2	2
CC(C)N(C(=O)[C@H]1C[C@H](CC(=O)NC(C)(C)C)C(=O)N2CCc3c([nH]c4cc(-c5ccco5)ccc34)[C@]12C)C(C)C	i	3	20*	7	-5	-357	12	20*
C=CCN1[C@@H](C)COc2cc(F)ccc2S1(=O)=O	-3	-4	0	4	·	-1	·	·
COn1c(=O)c(=O)n(O)c2ccccc21	3	-7	0	4	8	4	·	·
CC[C@H](C)[C@H](NC(=O)CNC(=O)COc1cc2c(c3oc(=O)cc(C)c13)CCC(C)(C)O2)C(=O)O	i	2	50*	3	8	i	-1	-18
O=C(CC1Sc2ccccc2NC1=O)OCc1cc(=O)oc2cc(O)ccc12 (stereo unspecified)	-495	-3	188*	3	-39	i	272*	279*
Cc1ccc(-n2c(COc3ccccc3)nnc2SCC(=O)Nc2ccc3c(c2)OCO3)cc1	0	-2	0	-5	·	3	·	·
C(#Cc1ccccc1)C[N+]1(CC#Cc2ccccc2)CCCC1	4	3	0	-3	7	4	·	·
COc1cc2c(cc1OC)C(C)=NC1(CCCCC1)C2	i	4	101*	3	-13	i	61*	66*
Cc1ccc(OC(C)C(=O)Nc2ccc(Cl)cn2)c([N+](=O)[O-])n1 (stereo unspecified)	-5	-5	0	-5	7	3	·	·
O=C(CSc1nc2ccccc2s1)N1CCOCC1	1	4	0	-7	-1	4	·	·
O=C(Nc1nc2ccccc2[nH]1)c1cc2ccccc2o1	-106	2	16*	-4	-16	-69	44*	44*
O=C1Nc2c(Cl)cc(Cl)cc2C12Nc1ccccc1S2 (stereo unspecified)	-305	-2	-33	-4	·	-233	·	·
COc1ccc(OC)c(NC(=O)C(C)SCc2nc3sc(C)c(C)c3c(=O)[nH]2)c1 (stereo unspecified)	-5	-4	0	2	-4	-2	·	·
COc1ccc(-n2c(=O)[nH]cc(C(=O)Nc3ccc4c(c3)OCCO4)c2=O)cc1OC	-11	2	0	-2	-4	-2	·	·
N=c1c(C(=O)NCC2CCCO2)cc2c(=O)n3ccccc3nc2n1Cc1ccc(F)cc1 (stereo unspecified)	-212	-14	7	0	-8	-138	·	·
C(=N/N1CCN(c2ccccc2)CC1)/c1ccco1	2	0	0	-7	·	0	·	·
CCCn1c(=NC(=O)c2ccco2)c(C(=O)OCC)cc2c(=O)n3ccccc3nc21	i	-8	89*	-1	-14	-498	35*	35*
C#CCNC(=O)c1cc2cccnc2nc1N	-414	4	18*	3	·	-345	46*	45*
O=C(Nc1c(-c2ccc(C(F)(F)F)cc2)nc2ncccn12)C1CC1	i	6	27*	-1	·	i	29*	27*
O=c1c([N+](=O)[O-])c(Cl)c2ccccc2n1Cc1ccccc1	-14	-6	·	1	·	-5	·	·
O=C1C(C2=NC(c3ccccn3)C3C(=O)N(c4ccccc4)C(=O)C23)=C(O)c2ccccc21 (stereo unspecified)	0	3	24*	-3	-4	4	-25	-23
CC(=O)Nc1ccc(/C=N/NC(=O)c2cc(-c3ccco3)nc3ccccc23)cc1	-272	-2	-10	-4	-18	-187	·	·
CCC1(C)Cc2ccccc2-c2nc(NCCCO)[nH]c(=O)c21 (stereo unspecified)	i	8	33*	0	2	i	-56	-58
SMILES	PLC-beta3 inh	Tn6 DDE FP	KLK7 zymogen act	Tn7 DDE FP	CendR NRP1 mod	PLC-gamma1 inh	KLK7 act conf	EDANS-DABCYL int
COc1ccccc1-c1c(C)oc2c(CN3CCCCC3C)c(O)ccc2c1=O (stereo unspecified)	i	5	53*	3	4	i	66*	69*
Cn1nnnc1SCCNCc1cccc2ccccc12	-137	4	0	3	-6	0	·	·
Cc1cc(-n2c(=O)c(C#N)cc3c(=O)n4ccccc4nc32)no1	i	1	22*	-3	-3	i	30*	57*
COc1cc2cc(CN(CCCN3CCOCC3)Cc3nnnn3Cc3ccccc3)c(=O)[nH]c2cc1OC	i	-11	15*	1	8	-471	-12	-8
Cc1cccn2c(=O)c3cc(C(=O)NCCN4CCOCC4)c(=N)n(CCN4CCOCC4)c3nc12	-292	8	12	1	14	-188	·	·
CCN1CCN(C(=O)c2cc(-c3ccco3)nc3ccccc23)CC1	i	11	84*	6	6	i	72*	72*
CC(C)C[C@@H](CO)N1CCNCCC1=O	0	3	1	-2	6	-3	·	·
CNc1cncc(-c2ccccc2CO)n1	i	-1	26*	7	-3	-383	12	15*
Cc1ccccc1-n1c(=O)c(C#N)cc2c(=O)n3ccccc3nc21	-464	-10	13*	-6	-18	-344	71*	73*
CC(=O)Nc1oc(-c2cccc3ccccc23)nc1C#N	i	3	78*	5	8	i	72*	72*
CCCC1CCC2(CCCN2CCOC(=S)Nc2ccccc2)CC1 (stereo unspecified)	-2	-3	·	-2	·	3	·	·
N=c1c(C(=O)NCCN2CCOCC2)cc2c(=O)n3ccccc3nc2n1CCc1ccccc1	-297	-1	24*	2	-3	-181	8	11*
O=C(CCCN1C(=O)/C(=C/c2ccco2)SC1=S)Nc1ccccc1C(=O)O	-29	-3	0	-3	-116	0	·	·
FC(F)(F)c1ccc2c(c1)NCC1CCCN21 (stereo unspecified)	-102	8	68*	1	-12	-77	46*	47*
CC1CCCCN1Cc1c(O)ccc2c(=O)c(-c3ccccc3)coc12 (stereo unspecified)	i	0	34*	1	4	i	71*	69*
C=CCN1C(=O)[C@@H](CC(=O)NCc2cccc(C(F)(F)F)c2)[C@]2(C(=O)OC)CCCCC=C12	4	-6	-1	2	·	1	·	·
Cc1cccn2c(=O)c3cc(C(=O)NCCN4CCOCC4)c(=N)n(Cc4ccc(F)cc4)c3nc12	-410	-7	17*	2	-3	-256	-12	-6
